What was measured:
[1] = Drug excretion in SCID mouse xenografted with human HT-29 cells at 0.37 MBq/mouse, iv measured at 4 hrs using 177Lu labelled compound by gamma counter analysis; type: ADME, organism-based; settings: in vivo
Summary of the method: (§1)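 Female SCID mice bearing s.c. flank HT-29 xenografts (5 × 10^6 cells in Matrigel, ~80 mm3). Given 10 μCi (0.37 MBq) 177Lu conjugate i.v. by tail vein; groups sacrificed at 4, 24, 72 h. Tissues weighed and gamma-counted as %ID/g, excretion as %ID; n = 5, mean ± SD. Blocking arms: colchicine 1 mg/kg i.p. beforehand, or D-lysine 40 mg/kg co-injected.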

[2] = Drug uptake in blood of SCID mouse xenografted with human HT-29 cells at 0.37 MBq/mouse, iv measured at 4 hrs using 177Lu labelled compound by gamma counter analysis; type: ADME, organism-based; settings: in vivo; summary of the method: as §1
[3] = Drug uptake in lung of SCID mouse xenografted with human HT-29 cells at 0.37 MBq/mouse, iv measured at 4 hrs using 177Lu labelled compound by gamma counter analysis; type: ADME, organism-based; settings: in vivo
Summary of the method: (§2)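 Female SCID mice (5 weeks) bore s.c. flank xenografts of HT-29 cells (5 × 10^6 in Matrigel), used at about 80 mm3 (two weeks) and randomized. Each mouse received 10 μCi (0.37 MBq) of HPLC-purified 177Lu-conjugate via tail vein. Tissues were excised, weighed and gamma-counted, expressed as %ID/g; mean ± SD, n = 5.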

[4] = Drug uptake in stomach of SCID mouse xenografted with human HT-29 cells at 0.37 MBq/mouse, iv measured at 4 hrs using 177Lu labelled compound by gamma counter analysis; type: ADME, organism-based; settings: in vivo
Summary of the method: (§3)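 Female SCID mice (5 weeks old) received s.c. flank HT-29 cells (5 × 10^6 in Matrigel). At ~80 mm3, two weeks later, mice were randomized and given 10 μCi (0.37 MBq) of purified 177Lu conjugate i.v. by tail vein. Mice were killed at 4, 24 or 72 h. Tissues were weighed and gamma counted as %ID/g, mean ± SD, n = 5. Tumor-to-tissue ratios were calculated.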

[5] = Drug uptake in spleen of SCID mouse xenografted with human HT-29 cells at 0.37 MBq/mouse, iv measured at 4 hrs using 177Lu labelled compound by gamma counter analysis; type: ADME, organism-based; settings: in vivo; summary of the method: as §3
[6] = Drug uptake in large intestine of SCID mouse xenografted with human HT-29 cells at 0.37 MBq/mouse, iv measured at 4 hrs using 177Lu labelled compound by gamma counter analysis; type: ADME, organism-based; settings: in vivo; summary of the method: as §2
[7] = Drug uptake in kidney of SCID mouse xenografted with human HT-29 cells at 0.37 MBq/mouse, iv measured at 4 hrs using 177Lu labelled compound by gamma counter analysis; type: ADME, organism-based; settings: in vivo; summary of the method: as §2
[8] = Drug uptake in bone of SCID mouse xenografted with human HT-29 cells at 0.37 MBq/mouse, iv measured at 4 hrs using 177Lu labelled compound by gamma counter analysis; type: ADME, organism-based, Bone element; settings: in vivo; summary of the method: as §2
[9] = Drug uptake in heart of SCID mouse xenografted with human HT-29 cells at 0.37 MBq/mouse, iv measured at 24 hrs using 177Lu labelled compound by gamma counter analysis; type: ADME, organism-based; settings: in vivo; summary of the method: as §2
[10] = Drug uptake in brain of SCID mouse xenografted with human HT-29 cells at 0.37 MBq/mouse, iv measured at 4 hrs using 177Lu labelled compound by gamma counter analysis; type: ADME, organism-based; settings: in vivo; summary of the method: as §2
[11] = Drug uptake in lung of SCID mouse xenografted with human HT-29 cells at 0.37 MBq/mouse, iv measured at 24 hrs using 177Lu labelled compound by gamma counter analysis; type: ADME, organism-based; settings: in vivo; summary of the method: as §2
[12] = Drug uptake in blood of SCID mouse xenografted with human HT-29 cells at 0.37 MBq/mouse, iv measured at 24 hrs using 177Lu labelled compound by gamma counter analysis; type: ADME, organism-based; settings: in vivo; summary of the method: as §1
[13] = Drug uptake in stomach of SCID mouse xenografted with human HT-29 cells at 0.37 MBq/mouse, iv measured at 24 hrs using 177Lu labelled compound by gamma counter analysis; type: ADME, organism-based; settings: in vivo; summary of the method: as §3
[14] = Drug uptake in muscle of SCID mouse xenografted with human HT-29 cells at 0.37 MBq/mouse, iv measured at 24 hrs using 177Lu labelled compound by gamma counter analysis; type: ADME, organism-based, Muscle tissue; settings: in vivo; summary of the method: as §2
[15] = Drug uptake in brain of SCID mouse xenografted with human HT-29 cells at 0.37 MBq/mouse, iv measured at 24 hrs using 177Lu labelled compound by gamma counter analysis; type: ADME, organism-based; settings: in vivo; summary of the method: as §2
[16] = Drug excretion in SCID mouse xenografted with human HT-29 cells at 0.37 MBq/mouse, iv measured at 24 hrs using 177Lu labelled compound by gamma counter analysis; type: ADME, organism-based; settings: in vivo; summary of the method: as §1
[17] = Drug uptake in heart of SCID mouse xenografted with human HT-29 cells at 0.37 MBq/mouse, iv measured at 72 hrs using 177Lu labelled compound by gamma counter analysis; type: ADME, organism-based; settings: in vivo; summary of the method: as §2
[18] = Drug uptake in lung of SCID mouse xenografted with human HT-29 cells at 0.37 MBq/mouse, iv measured at 72 hrs using 177Lu labelled compound by gamma counter analysis; type: ADME, organism-based; settings: in vivo; summary of the method: as §2
[19] = Drug uptake in liver of SCID mouse xenografted with human HT-29 cells at 0.37 MBq/mouse, iv measured at 72 hrs using 177Lu labelled compound by gamma counter analysis; type: ADME, organism-based; settings: in vivo; summary of the method: as §2
[20] = Drug uptake in pancreas of SCID mouse xenografted with human HT-29 cells at 0.37 MBq/mouse, iv measured at 72 hrs using 177Lu labelled compound by gamma counter analysis; type: ADME, organism-based; settings: in vivo; summary of the method: as §2
[21] = Drug uptake in spleen of SCID mouse xenografted with human HT-29 cells at 0.37 MBq/mouse, iv measured at 72 hrs using 177Lu labelled compound by gamma counter analysis; type: ADME, organism-based; settings: in vivo; summary of the method: as §3
[22] = Drug uptake in small intestine of SCID mouse xenografted with human HT-29 cells at 0.37 MBq/mouse, iv measured at 72 hrs using 177Lu labelled compound by gamma counter analysis; type: ADME, organism-based; settings: in vivo; summary of the method: as §2
[23] = Drug uptake in large intestine of SCID mouse xenografted with human HT-29 cells at 0.37 MBq/mouse, iv measured at 72 hrs using 177Lu labelled compound by gamma counter analysis; type: ADME, organism-based; settings: in vivo; summary of the method: as §2
[24] = Drug uptake in kidney of SCID mouse xenografted with human HT-29 cells at 0.37 MBq/mouse, iv measured at 72 hrs using 177Lu labelled compound by gamma counter analysis; type: ADME, organism-based; settings: in vivo; summary of the method: as §2
[25] = Drug uptake in muscle of SCID mouse xenografted with human HT-29 cells at 0.37 MBq/mouse, iv measured at 72 hrs using 177Lu labelled compound by gamma counter analysis; type: ADME, organism-based, Muscle tissue; settings: in vivo; summary of the method: as §2
[26] = Drug uptake in brain of SCID mouse xenografted with human HT-29 cells at 0.37 MBq/mouse, iv measured at 72 hrs using 177Lu labelled compound by gamma counter analysis; type: ADME, organism-based; settings: in vivo; summary of the method: as §2
[27] = Drug uptake in SCID mouse xenografted with human HT-29 cells assessed as tumour retention level at 0.37 MBq/mouse, iv measured at 72 hrs using 177Lu labelled compound by gamma counter analysis; type: ADME, organism-based; settings: in vivo; summary of the method: as §1
[28] = Drug excretion in SCID mouse xenografted with human HT-29 cells at 0.37 MBq/mouse, iv measured after 72 hrs using 177Lu labelled compound; type: ADME, organism-based; settings: in vivo; summary of the method: as §1
[29] = Octanol-PBS buffer distribution coefficient, log D of 177Lu labelled compound at pH 7.4 by radiometric analysis; type: physicochemical
Summary of the method: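 177Lu conjugate partitioned between 1-octanol and PBS pH 7.4. 100 μL aliquots from each layer were gamma counted, and LogD7.4 was calculated from the counts.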

Row | Compound | Drug excretion [1] [%ID] | Drug uptake [2] [% ID/g] | Drug uptake [3] [% ID/g] | Drug uptake [4] [% ID/g] | Drug uptake [5] [% ID/g] | Drug uptake [6] [% ID/g] | Drug uptake [7] [% ID/g] | Drug uptake [8] [% ID/g] | Drug uptake [9] [% ID/g] | Drug uptake [10] [% ID/g] | Drug uptake [11] [% ID/g] | Drug uptake [13] [% ID/g] | Drug uptake [14] [% ID/g] | Drug uptake [15] [% ID/g] | Drug excretion [16] [%ID] | Drug uptake [18] [% ID/g] | Drug uptake [19] [% ID/g] | Drug uptake [20] [% ID/g] | Drug uptake [21] [% ID/g] | Drug uptake [22] [% ID/g] | also measured
1 | Cc1cc(O)cc(C)c1C[C@H](NC(=O)[C@@H]1CCCN1C(=O)[C@H](CCCNC(=N)N)NC(=O)[C@H](CCCNC(=N)N)N(C)C(=O)[C@@H]1CCCN1C(=O)[C@H](CCCCN)NC(=O)[C@@H](CO)NC(=O)[C@@H](CO)NC(=O)[C@@H](CO)NC(=O)[C@H](Cc1cn(CC(=O)N[C@H](CO)C(=O)N[C@H](CO)C(=O)N[C@H](CO)C(=O)NCC(=O)NCCCC[C@H](NC(=O)[C@H](Cc2ccccc2)NC(=O)OCc2ccccc2)C(=O)NCCc2ccccc2)nn1)NC(=O)CN1CCN(CC(=O)O)CCN(CC(=O)O)CCN(CC(=O)O)CC1)C(=O)N[C@H](C(=O)N[C@@H](CC(C)C)C(=O)O)C(C)(C)C | 36.6 | 0.83 | 4.3 | 1.6 | 19 | 4 | 64 | 2.6 | 0.6 | 0.11 | 2.2 | 0.9 | 0.38 | 0.04 | 56 | 1.2 | 5.3 | 0.68 | 18 | 3.2 | Drug uptake [12]: 0.14 % ID/g; Drug uptake [17]: 0.27 % ID/g; Drug uptake [23]: 1.62 % ID/g; Drug uptake [24]: 28 % ID/g; Drug uptake [25]: 0.12 % ID/g; Drug uptake [26]: 0.01 % ID/g; Drug uptake [27]: 3.4 % ID/g; Drug excretion [28]: 73 %ID
2 | Cc1cc(O)cc(C)c1C[C@H](NC(=O)[C@@H]1CCCN1C(=O)[C@H](CCCNC(=N)N)NC(=O)[C@H](CCCNC(=N)N)N(C)C(=O)[C@@H]1CCCN1C(=O)[C@H](CCCCN)NC(=O)[C@@H](CO)NC(=O)[C@@H](CO)NC(=O)[C@@H](CO)NC(=O)[C@H](Cc1cn(CCNC(=O)[C@H](CCCNC(=N)N)NC(=O)[C@H](CC(C)C)NC(=O)CCC(=O)O)nn1)NC(=O)CN1CCN(CC(=O)O)CCN(CC(=O)O)CCN(CC(=O)O)CC1)C(=O)N[C@H](C(=O)N[C@@H](CC(C)C)C(=O)O)C(C)(C)C | 75 | 0.01 | 0.37 | 0.27 | 1 | 1 | 57 | 0.18 | 0.01 | 0.02 | 0.25 | 0.15 | 0.05 | 0.01 | 84.7 | 0.24 | 0.26 | 0.08 | 0.8 | 1.07 | Drug uptake [23]: 0.36 % ID/g; Drug uptake [24]: 15 % ID/g; Drug uptake [25]: 0.01 % ID/g; Drug uptake [26]: 0.01 % ID/g; Drug uptake [27]: 2.6 % ID/g; Drug excretion [28]: 91.6 %ID; logD [29]: -3.51
